Source: PubChem (several laboratories)
KCC2 mod: modulates chloride dependent transport by human KCC2; Q9H2X9; KCC2 cells, thallium flux FluoZin-2 fluorescence; B-score of Tl+ flux slope (higher = more flux/activation; lower = inhibition) at 10 µM; 190,000 compounds, 2.2% hits;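 active means thallium flux slope and its plate-corrected score both differing from the plate sample mean at a set confidence after two filtering rounds, in either direction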;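 further: slope of fluorescence scaled to starting intensity during 10 to 20 s after thallium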
SUMO Mot1 rescue: SUMOylation pathway inhibition by Mot1-301 growth rescue; S. cerevisiae Mot1-301 growth rescue, ATP luminescence, 38.5C; percent above DMSO median, 100 means doubled; growth rescue, % at 18.8 µM; 320,000 compounds, 1% hits;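 active means every valid replicate shows activation above 250% relative to neutral control wells; inactive means the rest, any valid replicate at or below 250%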
KCNQ1 block: inhibitors of human KCNQ1 potassium channel; AID 2642; B-score at 10 µM; CHO-K1 KCNQ1, FluxOR thallium flux fluorescence; active compounds read high; 310,000 compounds, 1.3% hits; P51787;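 active means compounds whose thallium flux B-score, printed positive for inhibition, exceeds three library SD while starting fluorescence stays within three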;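 further: channel opened by potassium depolarization with thallium stimulus after 20 min compound exposure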
hERG protect: compounds protecting human hERG from proarrhythmic drug block. Q12809. CHO-hERG, FluxOR thallium flux, dofetilide IC70 present. activation (rescue from dofetilide block), less the hit threshold, % at 10 µM. 310,000 compounds, 0.51% hits. AID 1511;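 active means activation above the mean of controls blocked by dofetilide plus 5 SD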;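 further: thallium influx through hERG after potassium depolarization seen as dye fluorescence rise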
AI-2 QS modul: modulates the Vibrio harveyi AI-2 quorum sensing system; Vibrio harveyi JMH597 AI-2 luminescence/OD600 ratio, 9 h; active compounds read low; strain lacks LuxN and CqsS sensors; 0 = neutral-control median; 300,000 compounds, 0.4% hits; activity change, % at 7.5 µM; in the data active means activity change below about -75%, passing the limit was not always enough;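 further: luminescence divided by OD600 gain over 9 h not by final OD600 alone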
KCNQ1 act: potentiators or activators of human KCNQ1 potassium channel | 310,000 compounds, 0.35% hits | AID 2648 | B-score at 10 µM | P51787 | CHO-K1 KCNQ1, thallium flux FluxOR fluorescence; active compounds read high;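 active means fluorescence ratio B-score, a plate-corrected score, at least three library SD, with initial intensity B-score within 5 SD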
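Assay system: CHO-K1 cells stably expressing KCNQ1. Medium: assay buffer for compound exposure, DMSO matched across wells. Timing: 37 °C overnight plating, 90-min dark dye load, 20-min compound pretreatment. Signal: kinetic FluxOR fluorescence, 10 s baseline plus 110 s post-stimulus.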
Hits are given with their value; - = inactive; . = not tested or not shown. Shown are actives, neighbours in structure and some others; about 4.2% of the full set was active somewhere.

SMILES	KCC2 mod	SUMO Mot1 rescue	KCNQ1 block	hERG protect	AI-2 QS modul	KCNQ1 act
Cc1sc2nc(C3CC3)nc(N3CCN(C(=O)c4ccc(Cl)cc4)CC3)c2c1C	.	-	6	-	-	-
Cc1cccc(/C=N/n2c(COc3ccccc3)n[nH]c2=S)c1	.	-	-	-	-	14
CCOC(=O)CSc1nc2c(sc(=S)n2-c2ccc(CC)cc2)c(=O)[nH]1	.	-	6	-	-	-
Cc1ccc2nc(Cl)c(CNCc3ccccc3)cc2c1	-	-	-	-	-81.9	-
NC(=S)N/N=C/c1c(O)ccc2ccccc12	-	-	-	-	-	-
Oc1[nH]c2ccccc2c1N=NC(=S)NCC1CCCO1 (stereo not drawn)	4.2	-	-	-	-	-
COc1ccccc1-c1cn[nH]c1-c1ccc(OCc2ccc([N+](=O)[O-])cc2)cc1O	-	-	-	-	-	-
O/N=C\c1ccccc1Oc1ccc(F)cc1	-	-	-	-	-	-
C=C(C)CSc1[nH]c(=O)cc(C)c1C#N	-	-	-	-	-	-
Cc1sc(-c2ccccn2)nc1OC(=O)c1ccc(Cl)cc1	.	-	-	-	-	-
CC1CN(C(=O)CCC(=O)N2CCN(c3cccc(C(F)(F)F)c3)CC2)c2ccccc2O1 (stereo not drawn)	.	-	-	-	-	-
O=Cc1[nH]c2ccccc2c1N(C(=O)CCl)c1ccc([N+](=O)[O-])cc1	-	-	9	-	-	-
CC(C)(C)c1cc[n+](-c2[nH]c(=O)sc2/C=N/NC([S-])=Nc2ccccc2)cc1	-	-	8	-	-	-
C/C(=N\Nc1ccc(C(=O)O)cc1)c1ccc(Br)cc1	-	-	-	-	-	-
O=[N+]([O-])c1ccc(NCCCNS(=O)(=O)c2ccccc2)c(Cl)c1	-	-	-	-	-	-
N#CC1=C(N)NC(SCC(=O)Nc2ccc(Br)cc2)=C(C#N)C12CCCCC2	-4.9	-	9	-	-	-
Cc1ccc(S(=O)(=O)N2CC(=O)N3CCN(CCN)C3C2)cc1 (stereo not drawn)	.	-	.	.	.	.
COc1ccccc1N(C(=O)c1snc(C(N)=O)c1N)C(C(=O)NC1CCCC1)c1ccc2ncccc2c1 (stereo not drawn)	.	-	-	-	.	-
S=C(NCCc1ccccc1)NC1CCC(NC(=S)NCCc2ccccc2)CC1 (stereo not drawn)	-	-	-	-	-	-
CCOc1ccccc1OCCCC(=O)NCCc1ccc(S(N)(=O)=O)cc1	.	-	-	-	-	-
Oc1[nH]c2ccccc2c1N=Nc1nc2ccccc2s1	6	-	-	-	-	-
CCC(=O)OCCNc1cc(Sc2nc3ccccc3s2)c2nonc2c1[N+](=O)[O-]	-	-	6	-	-	-
Cc1cc(C)nc(SCc2nnc(SCC(=O)Nc3nc(-c4ccccc4)cs3)n2-c2ccccc2)n1	-	-	-	6.5	-	-
Fc1ccc(C(c2ccc(F)cc2)N2CCN(C/C=C/c3ccccc3)CC2)cc1	-	-	8	-	-	-
CC(NC(=O)c1ccc(S(=O)(=O)Nc2ccccc2Cl)cc1)c1ccncc1 (stereo not drawn)	.	-	.	.	.	.
SMILES	KCC2 mod	SUMO Mot1 rescue	KCNQ1 block	hERG protect	AI-2 QS modul	KCNQ1 act
Cc1ccccc1Cn1nc(C)c(NC(=O)c2sc3ccccc3c2Cl)c1C	-	-	-	-	-	-
Cc1ccc(C)c(C(=O)COC(=O)Cn2c(C)csc2=O)c1	.	-	-	-	-	-
CCOC(=O)C1=C(C)NC(C)=C(C(=O)OCC)C1C(=O)OCC(=O)N1CCOCC1	.	-	.	.	.	.
O=C(COC(=O)c1ccc(S(=O)(=O)C(F)F)cc1)Nc1ccccc1C(=O)NC1CC1	.	-	.	.	.	.
CCOC(=O)/C=C/C(=O)Nc1nccs1	-	-	-	-	-90.5	-
COC(=O)c1ccc(C(C(=O)NC2CCCCC2)N(C(=O)Cc2cccs2)C2CC2)cc1 (stereo not drawn)	-	-	6	-	-	-
CC(C)Cc1nnc(NC(=O)c2cc(-c3ccncc3)nc3ccccc23)s1	-	-	-	-	-	-
N#CC(C#N)=C1C=CC=CN1/C(=C\c1ccco1)C(=O)c1ccc(Br)cc1	-	291	.	.	.	.
CCc1c(C)sc(NC(=O)CN2CCN(C(=O)c3ccco3)CC2)c1C(=O)OC	.	-	-	-	-	22
O=c1[nH]c2ccc(Cl)cc2c(=O)n1Cc1ccco1	-	-	-	-	-	-
COc1ccccc1OCC(=O)NNC(=O)Nc1ccc(Cl)cc1	-	-	-	-	-	-
CN(CC(CC(=O)Nc1nncs1)c1ccccc1)S(=O)(=O)c1ccc(Br)cc1 (stereo not drawn)	-	-	-	-	-	-
CCn1c(SCC(=O)O)nnc1-c1ccc(S(=O)(=O)N2CCCC2)cc1	.	-	-	-	-	-
Cc1ccc(C(=O)Nc2ncc([N+](=O)[O-])s2)cc1	.	-	6	-	-	-
Cc1ccccc1C(=O)c1cccn1CC(=O)N1CCCCC1	.	-	-	-	-	-
COc1ccc(C(=O)NC(=S)NCc2cccnc2)cc1Br	-	-	-	-	-	-
O=c1c(O)c(-c2ccc(O)cc2O)oc2cc(O)cc(O)c12	-	.	.	.	.	.
O=C(Nc1nnc(-c2ccccc2)o1)c1ccc(Cl)cc1	64	.	-	-	-	11
CCN(C(=S)NC(=O)c1ccccc1Br)C1CCCCC1	62.6	-	-	57.0	-	36
CCN(CC)S(=O)(=O)c1cccc(NC(=O)CCNC(=O)NC23CC4CC(CC(C4)C2)C3)c1	.	-	8	-	-	-
O=C(NCCCN1CCN(c2ccccc2F)CC1)Nc1ccc(F)cc1	.	-	-	-	-	-
CCOc1cc(/C=C2/C(=O)ON=C2C)cc(Br)c1O	.	-	9	-	-	-
NC(=O)c1cc(N2C(=O)C=CC2=O)ccc1Cl	-	-	-	-	-82.2	-
COCc1nc2sc3c(c2c(=O)[nH]1)CCCC3	-	481	-	-	-	-
Cc1ccc(C(=O)NC(=S)NCC2CCCO2)cc1[N+](=O)[O-] (stereo not drawn)	-	-	-	-	-	-
CCSC1=N/C(=C\c2ccc(C(=O)O)cc2)C(=O)S1	-	-	-	-	-	-
COc1ccc(/C=N/Nc2nc(Nc3ccccc3)nc(N3CCCCC3)n2)cc1OC	-	-	7	-	-	-
O=C(OCCN=C1NS(=O)(=O)c2ccccc21)c1cccs1	-	-	-	-	-	-
